NPY2 pot ag = potentiators or agonists of human neuropeptide Y receptor Y2. cells expressing NPY-Y2, potentiator/agonist read-out. activation, % at 3.6 µM. hit rate 0.45% among 220,000; in the data active = activation above about 27%;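 also: cells stimulated with NPY near EC25 plus isoproterenol at EC100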
Measles CPE = protection of cells from measles virus | Measles virus-infected cells, CPE protection, absorbance | protection (pct of control), % at 4 µM | hit rate 1.5% among 140,000 | AID 841; in the data active = protection mostly above about 24%, no sharp cut-off; inactive = mostly below about 26%
Mdm2 ligase inh = inhibitors of human Mdm2 E3 ubiquitin ligase; cell-based MDM2 ubiquitination luciferase reporter, 2 h; 0 = plate control, 100 = twice control, blank-subtracted; signal enhancement, % at 5 µM; hit rate 0.11% among 210,000;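 active = signal enhancement of 30% or more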;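 also: luminescence tracks abundance of the self-degrading MDM2-luciferase fusion protein; higher signal means inhibition of MDM2 E3 ligase activity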
Target sequence (Q00987 whole entry, looked up, the tested form may be a part): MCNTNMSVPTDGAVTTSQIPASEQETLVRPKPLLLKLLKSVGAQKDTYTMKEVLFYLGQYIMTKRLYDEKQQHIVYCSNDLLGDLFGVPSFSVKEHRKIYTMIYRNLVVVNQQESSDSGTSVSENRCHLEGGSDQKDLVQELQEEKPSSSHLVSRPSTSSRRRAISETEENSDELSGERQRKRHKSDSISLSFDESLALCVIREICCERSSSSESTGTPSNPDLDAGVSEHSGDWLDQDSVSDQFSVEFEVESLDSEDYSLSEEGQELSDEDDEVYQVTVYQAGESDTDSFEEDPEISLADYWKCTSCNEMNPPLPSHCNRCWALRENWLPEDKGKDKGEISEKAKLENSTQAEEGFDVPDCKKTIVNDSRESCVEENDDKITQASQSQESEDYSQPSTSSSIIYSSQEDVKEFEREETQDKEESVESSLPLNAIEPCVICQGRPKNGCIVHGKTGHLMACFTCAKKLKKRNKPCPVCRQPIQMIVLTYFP
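Test system: stable mammalian line carrying autodegrading MDM2–luciferase fusion reporter; quantity: 2000 cells in each well; times: 4 h cell settling then 2 h compound exposure, 37 °C; detection: luminescence with SteadyLite reagent, 15 min at room temperature; evaluation: percent signal gain over controls, blank-subtracted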
NPY-Y1 antag = NPY-Y1 (human) receptor antagonism; P25929; HEK293-CNG Y1 cells, membrane potential fluorescence; NPY at EC95, then isoproterenol; inhibition, % at 3.6 µM; hit rate 1% among 200,000;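 active = inhibition above the campaign mean inhibition of all tested compounds plus 3 SD, cut at about 20% in these data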
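Assay system: HEK293 cells with Y1 receptor plus CNG channel | Probe or stimulus: NPY (25 nM), isoproterenol (1 µM), Ro 20-1724 (25 µM) | Timing: Compound incubation 1 h at room temperature, readout 45 min post-stimulation | Measured by: Membrane-potential fluorescent dye readout | Benchmarks: High control isoproterenol alone, low control NPY with isoproterenol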
NPY Y2 blocker = blocks the human neuropeptide Y Y2 receptor; inhibition, % at 2.7 µM; P49146; hit rate 0.99% among 140,000; NPY-Y2 expressing cells, antagonist mode; in the data active = inhibition above about 17%
NPY1 pot ag = potentiators or agonists of human neuropeptide Y receptor Y1; hit rate 0.37% among 220,000; P25929; activation, % at 3.6 µM; NPY-Y1 expressing cells, potentiator/agonist activation; in the data active = activation above about 33%, passing the limit was not always enough;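 also: cells stimulated with NPY at EC10 then isoproterenol at EC100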
Large screens that a line does not name were inactive. In the library only some 2.8% were active in any assay of this set; here they are far more common.

CCC1(C)CC2(CCCN(CCC(=O)c3ccccc3)C2)CCO1 (stereo unspecified)	none (no result: Measles CPE, NPY Y2 blocker)
COc1cccc(-c2nnc(SCC(N)=O)n2-c2ccc(Cl)cc2)c1	Measles CPE 56.7
FC(F)(F)c1ccccc1CN1CCN(C2CCCCCC2)CC1	NPY-Y1 antag 23, NPY Y2 blocker 22
CC(=O)Nc1cc(NC(C)=O)c(N=Nc2ccccc2)cc1C	none (no result: Measles CPE, NPY-Y1 antag, NPY Y2 blocker)
CN(CC(=O)O)Cc1nc2ccccc2[nH]1	none
N#C/C(=C(/O)CN1CCCCC1)c1nc(-c2ccc(Cl)cc2)cs1	Measles CPE 81
C=CCc1ccccc1OCC(O)CN(CC)CC (stereo unspecified)	NPY2 pot ag 89, NPY1 pot ag 103
COc1ccc(/C=C/C(=O)OCC(=O)NCc2ccco2)c(OC)c1	none (no result: Measles CPE, NPY Y2 blocker)
N#Cc1ccc(Cl)cc1NC(=O)CSc1nc2nc(-c3cccs3)cc(C(F)(F)F)c2c(=O)[nH]1	none (no result: Measles CPE, NPY-Y1 antag, NPY Y2 blocker)
CC(=O)Nc1ccc(/C=N/OCC(=O)Nc2ccc(C)cc2)cc1	Measles CPE 38
Cc1cccc(C)c1NC(=O)CN(C)CC(=O)Nc1ccccc1Oc1ccccc1	NPY-Y1 antag 21.0 (no result: Measles CPE, NPY Y2 blocker)
CCCS(=O)(=O)n1nc(-c2ccc(OC)cc2)cc1N	Measles CPE 27
CCOC(=O)c1sc(NC(=O)CC)nc1C	none (no result: Measles CPE, NPY Y2 blocker)
C=CCN=c1scc(-c2ccc(F)cc2)n1/N=C/c1ccccn1	NPY2 pot ag 33, NPY1 pot ag 60
Cn1c2ccccc2c2cc([N+](=O)[O-])ccc21	none (no result: Measles CPE, NPY-Y1 antag, NPY Y2 blocker)
OC(CNCc1ccccc1Cl)C(F)(F)F (stereo unspecified)	none (no result: Measles CPE, NPY Y2 blocker)
COC(=O)c1ccc(N2CCN(S(=O)(=O)c3ccc4ccccc4c3)CC2)c([N+](=O)[O-])c1	none
Cc1cc(C)n(-c2ccc(C(=O)OCC(=O)Nc3ccccc3[N+](=O)[O-])cc2)n1	none
COCCOCCOCCC(=O)NC1CC2CCC1(C)C2(C)C (stereo unspecified)	Measles CPE 51
COC(=O)c1cnn(-c2cc(Oc3cccc(C)c3)ncn2)c1N	none
Cc1cc(N/N=C/c2ccc(F)cc2)nc(NCc2ccccc2)n1	none (no result: Measles CPE, NPY-Y1 antag, NPY Y2 blocker)
CCC(=O)Nc1nonc1-c1nc2ccccc2n1CCC(C)C	none
CCOC(=O)c1c(C)oc2ccc(O)c(CN(C)C)c12	NPY2 pot ag 52.6, NPY1 pot ag 60.5
N#Cc1c(N)nc2c(c1-c1ccccc1)CCCC2	none
CCN(CC)C(=O)C1CCCN(C(=O)Nc2ccccc2)C1 (stereo unspecified)	Measles CPE 35
O/N=C/c1ccnc(SCc2ccc(Cl)cc2)n1	none (no result: Measles CPE, NPY-Y1 antag, NPY Y2 blocker)
CCOC(=O)c1csc(COc2ccc(OC)cc2)n1	none (no result: Measles CPE, NPY-Y1 antag, NPY Y2 blocker)
COC(=O)c1nn(-c2ccccc2)c(=O)cc1Oc1ccc(Cl)cc1	none
CC(C)CN1C(=O)NC(NS(=O)(=O)c2ccc(N)cc2)(C(F)(F)F)C1=O (stereo unspecified)	none
COc1cc(NC(=S)N2CCN(c3ccccn3)CC2)cc(OC)c1	Measles CPE 31
O=C(Cn1nnc(-c2ccccc2F)n1)Nc1ccc(S(=O)(=O)NC2CCCC2)cc1	Measles CPE 35.1
CC(C)c1ccc(NC(=O)C2CC(=O)N=C(N)S2)cc1 (stereo unspecified)	none
OC(CNC1Cc2ccccc2C1)COc1ccc(F)cc1 (stereo unspecified)	NPY2 pot ag 74, NPY1 pot ag 85 (no result: Measles CPE, NPY-Y1 antag, NPY Y2 blocker)
O=C(Nc1ccc(Cl)cc1)c1csc(-c2ccncc2)n1	none (no result: Measles CPE, NPY Y2 blocker)
Cc1ccc(NC(=S)NCCN(C2CCCCC2)C2CCCC2)cc1	none (no result: Measles CPE, NPY Y2 blocker)
C=CCNC(=S)Nc1sc2c(c1C(=O)OCC)CC(C(C)C)OC2 (stereo unspecified)	none
CN(C)c1ccc(C(c2ccc(N(C)C)cc2)c2ccc([N+](=O)[O-])cc2)cc1	none (no result: Measles CPE, NPY-Y1 antag, NPY Y2 blocker)
CC(C)=CC(=O)OCC(=O)Nc1ccccc1Cl	Measles CPE 81
CCOC(=O)C1=C(C)NC2=C(C(=O)C(C(=O)OCC)C(c3ccco3)C2)C1c1ccccn1 (stereo unspecified)	Measles CPE 49.6
CCOC(=O)N1CCN(CC(O)COc2ccccc2C(C)C)CC1 (stereo unspecified)	NPY2 pot ag 58.8, NPY1 pot ag 79.0
CCOCN(C(=O)Cn1c(CO)nc2ccccc21)c1c(C)cccc1CC	Measles CPE 35
COc1ccc(Cl)cc1CSc1n[nH]c(C)n1	Measles CPE 27
CCOc1ccc(N(CC(=O)NC2CCCC2)S(=O)(=O)c2c(C)[nH]c(=O)[nH]c2=O)cc1	none
O=C(NCC(c1cccs1)N1CCOCC1)c1ccccc1NS(=O)(=O)c1cccc([N+](=O)[O-])c1 (stereo unspecified)	Measles CPE 31.6
C/C(=C\c1ccccc1)C(=O)Nc1ccc(S(=O)(=O)Nc2ncccn2)cc1	none (no result: Measles CPE, NPY Y2 blocker)
CC(NC(=O)CSc1ncccn1)c1ccccc1 (stereo unspecified)	none
COC(=O)C1=C(O)CSC1=Nc1ccc(C)cc1	Measles CPE 26
O=C1/C(=C/c2cccnc2)CCC/C1=C\c1cccnc1	Mdm2 ligase inh 36.0
O=c1[nH]nc(Cc2ccc(Cl)cc2Cl)c2ccccc12	none
CC(Sc1nnc(-c2ccc(Cl)cc2Cl)n1Cc1ccccc1)C(=O)Nc1nccs1 (stereo unspecified)	NPY-Y1 antag 26, NPY Y2 blocker 29
COc1cc(/C(C)=N\NC(N)=S)cc(OC)c1OC	Measles CPE 35
CCCn1c(=O)c2ccccc2n2c(SCCOc3ccccc3F)nnc12	NPY-Y1 antag 26, NPY Y2 blocker 17
S=c1sc(SCCOc2ccccc2)nn1-c1ccccc1	Measles CPE 93
Cc1ccc2c(c1)[nH]c1c(=O)n(Cc3ccco3)cnc12	none (no result: Measles CPE, NPY-Y1 antag, NPY Y2 blocker)
CC(=O)c1ccc(NC(=O)Nc2ccc3c(c2)N(C)C(=O)CS3)cc1	none
COc1ccc(C2c3c(-c4cc(Cl)c(C)cc4O)n[nH]c3C(=O)N2Cc2cccnc2)cc1OC (stereo unspecified)	NPY-Y1 antag 44.7, NPY Y2 blocker 55.3
COc1ccc(/C(=C/c2ccc(OC(F)F)c(OC)c2)C(=O)O)cc1OC	Measles CPE 60.0
O=c1c2ccccc2nc2n1C(CBr)CN2 (stereo unspecified)	none (no result: Measles CPE, Mdm2 ligase inh, NPY-Y1 antag, NPY Y2 blocker)
N#Cc1nc(-c2ccco2)oc1N1CCN(c2ccccc2)CC1	NPY-Y1 antag 26.1
